Publication PMC6585414 (Infection and Drug Resistance, 2019)
No end group written: not given here.

Tests used:
[1] = Serum biochemical factors after intraperitoneal injection; format: in vivo, mouse; settings: blood 48 h after the injection, mean ± standard deviation
Procedure, shortened: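 Mice given PBS (control) or peptide at 50 or 100 μg/mouse by single ip injection (100 μL/mouse). Blood (0.2 mL) drawn 48 h later and serum GPT, GOT, total bilirubin and uric acid quantified. Five mice per group. Data shown as mean ± SD, compared by ANOVA, p<0.05 taken as significant.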

[2] = system: human embryonic kidney cells (HEK-293); experiment: MTT cytotoxicity assay; format: cell-based; settings: 1.56–50 μg/mL, 48 h, 37°C, in words (Figure 6)
Procedure, shortened: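 HEK-293 cells seeded fresh at 1×10^5 cells/well, exposed to twofold serial peptide dilutions (1.56–50 μg/mL) at 37°C in 5% CO2 for 48 h. MTT (5 mg/mL stock, 10 μL) then added for 4 h. Formazan dissolved in 100% DMSO, absorbance read at 575 nm, percentage viable cells derived. Triplicate, three independent repeats, mean ± SD.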

Row | Substance | Serum level of GOT ([1]; 50 μg/mouse ip) [U/L] | Serum level of GPT ([1]; 50 μg/mouse ip) [U/L] | Serum level of TBIL ([1]; 50 μg/mouse ip) [mg/dL] | Serum level of UA ([1]; 50 μg/mouse ip) [mg/dL] | Serum level of GOT ([1]; 100 μg/mouse ip) [U/L] | Serum level of GPT ([1]; 100 μg/mouse ip) [U/L] | Serum level of TBIL ([1]; 100 μg/mouse ip) [mg/dL] | Serum level of UA ([1]; 100 μg/mouse ip) [mg/dL] | Cytotoxic activity against HEK-293 [2]
1 | FFHHIFRGKVHVGKTIHRLVTG-NH2 [I9K-piscidin-1] | 9.27±0.78 | 6.26±0.22 | 0.18 ± 0.07 | 0.43 ± 0.05 | 10.32±0.88 | 6.86±0.82 | 0.48 ± 0.10 | 0.81 ± 0.07 | –
2 | FFHHIFRGIVHVGKTIHRLVTG-NH2 [Piscidin-1, reference compound] | 9.48±1.06 | 5.83±0.52 | 0.19 ± 0.04 | 0.45 ± 0.06 | 10.64±0.97 | 4.62±0.42 | 0.27 ± 0.07 | 0.53 ± 0.08 | highest cytotoxic activity
3 | FFHHIFRGAVHVGKTIHRLVTG-NH2 [I9A-piscidin-1] | 8.96±1.12 | 6.67±0.47 | 0.21 ± 0.06 | 0.42 ± 0.07 | 10.86±1.07 | 7.17±0.37 | 0.51 ± 0.09 | 0.87 ± 0.09 | –
4 | FFHHIFRGIVHVGKTKHRLVTG-NH2 [I16K-piscidin-1] | 8.88±0.86 | 6.43±0.86 | 0.20 ± 0.05 | 0.41 ± 0.11 | 8.53±1.15 | – | – | – | lowest activity against HEK-293 cells compared to other peptides
5 | FFHHIFRGIVHVGKTAHRLVTG-NH2 [I16A-piscidin-1] | 9.22±0.90 | 5.92±1.10 | 0.20 ± 0.04 | 0.39 ± 0.12 | 11.08±0.94 | 7.33±1.10 | 0.53 ± 0.08 | 0.77 ± 0.14 | –
